Series [1] concerns the target T1, E. coli GroEL/ES (Escherichia coli, UniProt P0A6F5). Description: Inhibition of Escherichia coli GroEL expressed in Escherichia coliDH5alpha/Escherichia coli GroES expressed in Escherichia coli BL21 (DE3) assessed as reduction in GroEL/GroES-mediated denatured MDH refolding by measuring MDH enzyme activity using sodium mesoxalate as substrate after 20 to 40 mins by spectrometric analysis. In outline:
(§1)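 Coupled refolding assay: denatured rhodanese or MDH refolded by GroEL/ES (50 nM GroEL tetradecamer, 700 nM subunits), read-out via enzymatic activity of refolded substrate; counter-screened against native enzyme activity. IC₅₀ as back-calculated mean of log-transformed replicate values.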

Series [2] in a line: Binding affinity to Escherichia coli GroEL expressed in Escherichia coli DH5alpha by ITC assay. The gist of the method:
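ITC at 20°C: 400 µM GroEL (monomer) in syringe titrated into 50 µM compound in cell, matched buffer 20 mM HEPES pH 7.4, 50 mM KCl, 10 mM MgCl₂, 1% DMSO; 0.4 µL first injection discarded, then 2.0 µL injections at 3-min intervals, 600 rpm. Single-site fit gave Kd, n, ΔH, ΔS; five or six replicates.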
A general note: ITC needs no label: the signal is the heat of the interaction.

The target of a further series is HSP60/HSP10 (Homo sapiens, UniProt P10809). Description: Inhibition of human N-terminal octa-His-tagged HSP60 expressed in Escherichia coli Rosetta(DE3) pLysS/human HSP10 expressed in Escherichia coli Rosetta(DE3) assessed as reduction in HSP60/HSP10-mediated denatured MDH refolding by measuring MDH enzyme activity using sodium mesoxalate as substrate after 40 to 60 mins by spectrometric analysis. The gist of the method:
(§2)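 Chaperonin-mediated refolding of denatured MDH, coupled to MDH enzymatic activity as the reporter. Human HSP60/10 (HSP60 without its 26-residue mitochondrial signal peptide) or E. coli GroEL/ES was used, with GroEL tetradecamer at 50 nM (700 nM subunits) during the refolding cycle. IC50s from replicate dose-response curves were averaged as logs after ROUT outlier removal.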

Series [3] can be described thus: Cytotoxicity against human THLE3 cells after 48 hrs by Alamar blue assay. Format: cell-based. In outline:
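THLE-3 cells, grown in BEBM with the BEGM kit and 10% FBS, were seeded at 1,500 cells/well and allowed 24 h at 37°C, 5% CO2. Compounds were then added at 100 µM to 46 nM final (3-fold steps, 0.1% DMSO) for 48 h. […] CC50 is the log-average of at least triplicate runs.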
(In general: Resazurin is reduced to fluorescent resorufin, in cell work by metabolically active cells.)

Series [4] concerns the target T2, Thiosulfate sulfurtransferase (Homo sapiens, UniProt Q16762).
T2 sequence (Q16762 whole entry): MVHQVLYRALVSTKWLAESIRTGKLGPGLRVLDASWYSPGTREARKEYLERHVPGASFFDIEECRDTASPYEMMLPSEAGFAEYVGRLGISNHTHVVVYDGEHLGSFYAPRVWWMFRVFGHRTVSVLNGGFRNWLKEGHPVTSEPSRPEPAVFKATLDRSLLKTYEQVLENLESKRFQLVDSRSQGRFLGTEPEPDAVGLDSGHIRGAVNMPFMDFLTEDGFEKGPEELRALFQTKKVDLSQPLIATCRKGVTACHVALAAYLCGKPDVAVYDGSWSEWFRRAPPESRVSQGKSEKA
Description: Inhibition of refolded rhodanese (unknown origin) preincubated with Escherichia coli GroEL/GroES for 60 mins by measuring […] after 20 to 40 mins by spectrometric analysis.

Series [5] can be described thus: Inhibition of refolded MDH (unknown origin) preincubated with Escherichia coli GroEL/GroES for 45 mins using sodium mesoxalate as substrate by spectrometric analysis. Details: species or system Homo sapiens. In outline:
as §2

The target of series [6] is T1, E. coli GroEL/ES. Description: Inhibition of Escherichia coli GroEL expressed in Escherichia coli DH5alpha/Escherichia coli GroES expressed in Escherichia coli BL21 (DE3) assessed as reduction in GroEL/GroES-mediated denatured rhodanese refolding by measuring rhodanese enzyme activity after 45 mins by spectrometric analysis. The gist of the method:
as §1

The subject of series [7] is Staphylococcus aureus. Description: Antibacterial activity against multidrug resistant Staphylococcus aureus ATCC BAA-44 after 6 to 8 hrs. It is filed as functional, organism-based.
A short description of series [8]: Selectivity index, ratio of CC50 for human THLE3 cells to EC50 for multidrug resistant Staphylococcus aureus ATCC BAA-44. Format: toxicity. Particulars: read-out: Ratio CC50/EC50.
For series [9], the system named is Staphylococcus aureus. Kind of series: Antibacterial activity against multidrug resistant Staphylococcus aureus ATCC BAA-44 at >100 uM passaged for 12 days in fresh liquid media supplemented with compound followed by re-culturing for 24 hrs on agar and another 24 hrs in liquid medium. Format: functional, organism-based. The gist of the method:
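After 12-day serial passage under compound, resistant culture regrown without inhibitor 24 h on agar then 24 h in liquid medium, then retested for growth inhibition; % growth inhibition averaged (±SD) from 4 replicates.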

The subject of series [10] is Staphylococcus aureus. Description: Antibacterial activity against multidrug resistant Staphylococcus aureus ATCC BAA-44 at >100 uM passaged for 12 days in fresh liquid media supplemented with compound. It is filed as functional, organism-based.

Calls of active or inactive are those of the source. The calls are words filed in the database; no cut-off is given here.

The text below walks through data of ChEMBL document CHEMBL4152346, “Sulfonamido-2-arylbenzoxazole GroEL/ES Inhibitors as Potent Antibacterials against Methicillin-Resistant Staphylococcus aureus (MRSA)” (J Med Chem, 2018).

T1 sequence (P0A6F5 whole entry, looked up): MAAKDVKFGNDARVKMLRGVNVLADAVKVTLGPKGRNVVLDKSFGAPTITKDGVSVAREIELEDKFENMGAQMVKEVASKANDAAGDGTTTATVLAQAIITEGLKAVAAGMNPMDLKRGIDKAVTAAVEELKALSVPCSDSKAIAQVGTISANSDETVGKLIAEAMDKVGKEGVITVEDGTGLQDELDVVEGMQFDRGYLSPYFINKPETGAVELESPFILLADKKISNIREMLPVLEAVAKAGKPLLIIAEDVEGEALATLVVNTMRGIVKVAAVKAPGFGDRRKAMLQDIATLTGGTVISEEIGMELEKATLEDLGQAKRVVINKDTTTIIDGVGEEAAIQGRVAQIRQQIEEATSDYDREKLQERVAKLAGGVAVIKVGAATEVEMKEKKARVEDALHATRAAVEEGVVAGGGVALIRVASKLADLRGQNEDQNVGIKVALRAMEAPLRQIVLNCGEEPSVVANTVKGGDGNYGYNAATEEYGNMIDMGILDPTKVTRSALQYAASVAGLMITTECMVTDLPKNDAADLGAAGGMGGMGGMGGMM
Sequence of HSP60/HSP10 (P10809 whole entry): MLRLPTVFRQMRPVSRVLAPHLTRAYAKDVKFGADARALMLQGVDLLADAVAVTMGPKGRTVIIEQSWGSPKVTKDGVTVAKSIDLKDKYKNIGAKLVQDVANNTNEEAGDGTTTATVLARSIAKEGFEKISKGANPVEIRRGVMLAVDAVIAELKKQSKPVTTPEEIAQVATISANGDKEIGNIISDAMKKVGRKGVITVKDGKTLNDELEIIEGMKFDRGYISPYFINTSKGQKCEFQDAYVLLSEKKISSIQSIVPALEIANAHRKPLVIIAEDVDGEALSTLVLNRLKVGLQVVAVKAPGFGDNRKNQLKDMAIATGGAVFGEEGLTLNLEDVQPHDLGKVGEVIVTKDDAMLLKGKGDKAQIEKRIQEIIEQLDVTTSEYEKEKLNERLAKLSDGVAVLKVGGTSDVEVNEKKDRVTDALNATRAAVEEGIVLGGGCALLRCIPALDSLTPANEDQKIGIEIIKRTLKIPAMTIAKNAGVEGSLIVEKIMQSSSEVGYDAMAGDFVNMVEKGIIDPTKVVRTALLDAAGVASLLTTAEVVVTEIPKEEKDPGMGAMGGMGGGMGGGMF
Sequence of HSP60/HSP10 (P61604 whole entry, further chain): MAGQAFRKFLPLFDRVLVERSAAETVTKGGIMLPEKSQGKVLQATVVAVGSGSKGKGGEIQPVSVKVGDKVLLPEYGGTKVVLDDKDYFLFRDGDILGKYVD

Take `NCc1ccc(S(=O)(=O)Nc2ccc3oc(-c4ccc(NS(=O)(=O)c5ccc(Cl)s5)cc4)nc3c2)cc1`: the IC50 – broadly, the concentration at which inhibition is half-maximal – at E. coli GroEL/ES [1] came out at 3.1 µM. In addition, the affinity in [2], expressed as Kd, was 0.15 µM.
Turning to `O=[N+]([O-])c1cc(S(=O)(=O)Nc2ccc3oc(-c4ccc(NS(=O)(=O)c5ccc(Cl)s5)cc4)nc3c2)ccc1Cl`, the 50% inhibitory concentration (IC50) is 1 µM at HSP60/HSP10, above 100 µM in series [4], 37 µM in series [5] and 1 µM on E. coli GroEL/ES [6]. For the same molecule, the CC50 – broadly, the concentration giving 50% cytotoxicity – at 48 h in [3] is 11 µM. Further, it took 0.97 µM to reach a half-maximal effect with Staphylococcus aureus [7] (EC50).
With `O=S(=O)(Nc1ccc2oc(-c3ccc(NS(=O)(=O)c4ccc(Cl)s4)cc3)nc2c1)c1ccc(Cl)c(Cl)c1`, the selectivity ratio in series [8] amounted to 46. Moreover, the IC50 on HSP60/HSP10 was 4.7 µM; in series [4], above 100 µM; in series [5] it was above 63 µM; on E. coli GroEL/ES [6], 6.4 µM; on E. coli GroEL/ES [1], 5.1 µM. The same molecule registered a CC50 at 48 h in [3] of 24 µM. A half-maximal response in the series with Staphylococcus aureus [7] (EC50) required 0.53 µM.
Regarding `O=[N+]([O-])c1cc(S(=O)(=O)Nc2ccc(-c3nc4cc(NS(=O)(=O)c5ccc(Cl)s5)ccc4o3)cc2)ccc1Cl`, the selectivity ratio in series [8] turned out to be 10. Besides, the IC50 worked out at 2.1 µM on HSP60/HSP10; 53 µM in series [4]; 34 µM in [5]; 2 µM on E. coli GroEL/ES [6]; 1.5 µM on E. coli GroEL/ES [1]. The molecule further registered a CC50 at 48 h in series [3] of 17 µM. In the series with Staphylococcus aureus [7], the response was half-maximal at 1.7 µM (EC50). For the same molecule, the result in the series on Staphylococcus aureus [9] was Active.
As for `NCc1ccc(S(=O)(=O)Nc2ccc(-c3nc4cc(NS(=O)(=O)c5ccc(Cl)s5)ccc4o3)cc2)cc1`, the IC50 at E. coli GroEL/ES [6] worked out at 3.2 µM; at E. coli GroEL/ES [1] it was 1.3 µM. The outcome in the series on Staphylococcus aureus [10] was Active. The midpoint of the response in the series on Staphylococcus aureus [7], the EC50, lay at 19 µM. Further, the Kd – broadly, the concentration at which binding is half-saturated – in series [2] worked out at 0.036 µM.
